ChEMBL document CHEMBL1833903, “Isomeric acetoxy analogs of celecoxib and their evaluation as cyclooxygenase inhibitors” (Bioorg Med Chem Lett, 2011)
Calls of active or inactive are those of the source. No cut-off for these calls is given here.

Key:
Rattus norvegicus [1] = experiment: Antiinflammatory activity in rat assessed as inhibition of carrageenan-induced hind paw edema at 50 mg/kg, po measured after 3 hrs post dose; assay type: functional, organism-based; set-up: dose 50 mg/kg
Summary of the method: (§1)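 Male Sprague-Dawley rats; paw edema induced with carrageenan; test compound given orally at the stated dose. Edema inhibition read 3 h after dosing, as a mean of n = 4. ED50 values were derived where determined.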

[2] = molecular target: T1, Prostaglandin G/H synthase 1 (Ovis aries, UniProt P05979); experiment: Inhibition of ovine COX1 by enzyme immuno assay
T1 sequence (P05979 whole entry): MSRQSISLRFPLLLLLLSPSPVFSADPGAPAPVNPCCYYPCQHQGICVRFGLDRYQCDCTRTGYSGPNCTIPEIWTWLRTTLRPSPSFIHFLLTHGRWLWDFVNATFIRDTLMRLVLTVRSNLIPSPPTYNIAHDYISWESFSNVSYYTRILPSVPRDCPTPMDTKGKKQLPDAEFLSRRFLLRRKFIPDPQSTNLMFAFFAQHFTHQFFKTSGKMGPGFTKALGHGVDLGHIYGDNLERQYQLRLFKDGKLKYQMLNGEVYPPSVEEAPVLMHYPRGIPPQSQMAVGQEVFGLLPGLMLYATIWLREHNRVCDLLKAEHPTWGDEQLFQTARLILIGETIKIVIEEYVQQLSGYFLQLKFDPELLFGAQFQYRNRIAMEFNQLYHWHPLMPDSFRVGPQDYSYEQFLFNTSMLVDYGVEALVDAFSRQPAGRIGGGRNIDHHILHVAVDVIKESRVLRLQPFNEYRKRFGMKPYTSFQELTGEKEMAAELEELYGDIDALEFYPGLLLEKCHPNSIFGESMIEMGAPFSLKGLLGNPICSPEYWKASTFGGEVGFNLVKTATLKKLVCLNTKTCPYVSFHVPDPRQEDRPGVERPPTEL

Rattus norvegicus [3] = experiment: Antiinflammatory activity in rat assessed as inhibition of carrageenan-induced hind paw edema at 10 mg/kg, po measured after 3 hrs post dose; assay type: functional, organism-based; set-up: dose 10 mg/kg; summary of the method: as §1
Rattus norvegicus [4] = experiment: Antiinflammatory activity in po dosed rat assessed as inhibition of carrageenan-induced hind paw edema measured after 3 hrs post dose; assay type: functional; summary of the method: as §1

| IC50 [2] | SMILES | other results |
| --- | --- | --- |
| > 100 µM | CC(=O)Oc1cc(-c2cc(C(F)(F)F)nn2-c2ccc(S(N)(=O)=O)cc2)ccc1C | inhibition (Rattus norvegicus [1]): inactive |
| – | CC(=O)Oc1cc(-c2cc(C(F)(F)F)nn2-c2ccc(S(C)(=O)=O)cc2)ccc1C | inhibition (Rattus norvegicus [3]): inactive |
| 36 µM | Cc1ccc(-c2cc(C(F)(F)F)nn2-c2ccc(S(N)(=O)=O)cc2)c(O)c1 | inhibition (Rattus norvegicus [3]): inactive |
| > 100 µM | CC(=O)Oc1cc(F)ccc1-c1cc(C(F)(F)F)nn1-c1ccc(S(C)(=O)=O)cc1 | – |
| > 100 µM | CC(=O)Oc1ccc(-c2cc(C(F)(F)F)nn2-c2ccc(S(N)(=O)=O)cc2)cc1 | inhibition (Rattus norvegicus [1]): inactive |
| > 100 µM | CC(=O)Oc1cccc(-c2cc(C(F)(F)F)nn2-c2ccc(S(C)(=O)=O)cc2)c1 | – |
| – | CC(=O)Oc1ccccc1C(=O)O [ASPIRIN] | ED50 (Rattus norvegicus [4]): 129 mg/kg |
| > 100 µM | CC(=O)Oc1cc(C)ccc1-c1cc(C(F)(F)F)nn1-c1ccc(S(C)(=O)=O)cc1 | – |
| > 100 µM | CC(=O)Oc1cc(C)ccc1-c1cc(C(F)(F)F)nn1-c1ccc(S(N)(=O)=O)cc1 | inhibition (Rattus norvegicus [1]): inactive |
| – | CC(C)Cc1ccc(C(C)C(=O)O)cc1 (centres undefined) [IBUPROFEN] | ED50 (Rattus norvegicus [4]): 67.4 mg/kg |
| > 100 µM | CC(=O)Oc1ccccc1-c1cc(C(F)(F)F)nn1-c1ccc(S(N)(=O)=O)cc1 | – |
| 0.7 µM | CC(=O)Oc1cc(F)ccc1-c1cc(C(F)(F)F)nn1-c1ccc(S(N)(=O)=O)cc1 | ED50 (Rattus norvegicus [4]; Rattus norvegicus, po, 3 h, read-out: ED50): 42.3 mg/kg |
| 80.3 µM | CC(=O)Oc1ccc(-c2cc(C(F)(F)F)nn2-c2ccc(S(C)(=O)=O)cc2)cc1 | – |
| > 100 µM | CC(=O)Oc1cccc(-c2cc(C(F)(F)F)nn2-c2ccc(S(N)(=O)=O)cc2)c1 | – |
